The record followed here is ChEMBL document CHEMBL1149737, “Brominated polyacetylenic acids from the marine sponge Xestospongia muta: inhibitors of HIV protease” (J Nat Prod, 1992).

In one experiment the test system is MOLT-4. Nature of the experiment: Cytotoxicity against human MOLT4 cells. It counts as functional, cell-based.
A further experiment is filed under the species Sus scrofa. Put plainly: Inhibition of pig malic dehydrogenase at 100 ug/ml.
The next experiment deals with Protease (Human immunodeficiency virus 1, UniProt Q9YQ12). Nature of the experiment: Inhibition of HIV1 protease-mediated proteolysis of rabbit muscle lactate dehydrogenase by spectrophotometry. It counts as single protein. The procedure, abridged:
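Purified HIV-1 protease (0.8 µg) with rabbit muscle LDH (0.5–2 mg/ml) in 80 mM Na acetate pH 4.7, 1 mM EDTA, 1 mM DTT, 0.2 M NaCl, 37°, 10–60 min. Aliquots were diluted into 0.1 M K phosphate pH 7.0, 30 min RT. Residual LDH was read as NADH loss at 340 nm (7.6 mM pyruvate, 0.2 mM NADH, 37°) from initial slopes. Controls lacked protease.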

For experiment [1], the target named is T1, ATP-citrate synthase (Rattus norvegicus) (UniProt P16638).
T1 sequence (whole entry): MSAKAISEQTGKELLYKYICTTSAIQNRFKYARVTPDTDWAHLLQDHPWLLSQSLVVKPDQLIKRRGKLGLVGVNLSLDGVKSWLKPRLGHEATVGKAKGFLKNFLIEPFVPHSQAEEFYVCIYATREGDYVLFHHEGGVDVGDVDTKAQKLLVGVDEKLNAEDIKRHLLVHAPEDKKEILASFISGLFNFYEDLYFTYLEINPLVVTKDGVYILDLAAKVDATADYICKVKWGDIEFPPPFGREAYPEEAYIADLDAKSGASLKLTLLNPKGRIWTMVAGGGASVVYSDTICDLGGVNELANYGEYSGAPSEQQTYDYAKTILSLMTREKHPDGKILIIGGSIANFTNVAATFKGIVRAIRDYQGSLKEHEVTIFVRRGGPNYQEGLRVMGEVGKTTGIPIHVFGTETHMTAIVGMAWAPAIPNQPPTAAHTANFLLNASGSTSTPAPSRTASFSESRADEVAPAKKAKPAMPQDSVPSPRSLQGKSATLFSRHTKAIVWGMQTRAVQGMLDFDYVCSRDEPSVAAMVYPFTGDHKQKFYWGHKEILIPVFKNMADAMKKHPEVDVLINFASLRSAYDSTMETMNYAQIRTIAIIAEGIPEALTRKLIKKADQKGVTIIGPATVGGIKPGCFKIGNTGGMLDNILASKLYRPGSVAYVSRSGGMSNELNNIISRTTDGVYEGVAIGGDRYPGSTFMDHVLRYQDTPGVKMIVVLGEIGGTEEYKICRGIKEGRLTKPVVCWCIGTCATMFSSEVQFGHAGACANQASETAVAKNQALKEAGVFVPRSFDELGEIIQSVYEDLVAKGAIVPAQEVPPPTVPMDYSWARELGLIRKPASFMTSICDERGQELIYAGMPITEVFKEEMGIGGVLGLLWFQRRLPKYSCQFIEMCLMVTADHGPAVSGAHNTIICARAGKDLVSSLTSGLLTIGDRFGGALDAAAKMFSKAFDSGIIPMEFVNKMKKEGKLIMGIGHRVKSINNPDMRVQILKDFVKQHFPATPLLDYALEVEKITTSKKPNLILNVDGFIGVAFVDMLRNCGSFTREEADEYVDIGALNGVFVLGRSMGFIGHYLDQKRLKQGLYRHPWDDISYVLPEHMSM
Nature of the experiment: Inhibition of rat ATP citrate lyase at 100 ug/ml.

The term IC50 denotes the concentration needed to halve the response being measured.

The source made the active and inactive calls. The rule behind the calls is not given here.

Chain of Protease (Q9YQ12 whole entry): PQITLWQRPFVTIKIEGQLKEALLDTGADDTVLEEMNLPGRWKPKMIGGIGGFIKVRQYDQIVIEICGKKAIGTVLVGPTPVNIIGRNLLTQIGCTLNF

In the case of `O=C(O)CCCC#CC#C/C=C/CCCCC#C/C=C/Br`, the result in the experiment on MOLT-4 was Active. Moreover, the outcome (in the experiment filed under Sus scrofa; in experiment [1]) was inactive. Also, half-maximal inhibition against Protease (IC50) required 8 µM.

In the case of `O=C(O)CCCC#CC#C/C=C/CCCCCC/C=C/Br`, the outcome in the experiment on MOLT-4 was Active. The result (in the experiment listed under Sus scrofa; in experiment [1]) was inactive. The compound also registered an IC50 on Protease of 12 µM.

As to `O=C(O)CCCC#CC#C/C=C/CC/C=C/C#C/C=C/Br`, the outcome in the experiment with MOLT-4 was Active. Besides, the result (in the experiment filed under Sus scrofa; in experiment [1]) was inactive. Moreover, the IC50 at Protease was found to be 6 µM.

In the case of `O=C(O)CCCC#C/C=C/CCCC/C=C/C#C/C=C/Br`, the outcome in the experiment on MOLT-4 was Active. Besides, the result (in the experiment filed under Sus scrofa; in experiment [1]) was inactive. Besides, the half-maximal inhibitory concentration (IC50) against Protease worked out at 10 µM.

Take `O=C(O)CCCC#CC#C/C=C/CCCC/C=C/C#CBr`: the result with MOLT-4 was Active. The result (in the experiment filed under Sus scrofa; in experiment [1]) was inactive. On Protease, it took 7 µM to reach half-maximal inhibition (IC50).

As for `COC(=O)CCCC#CC#C/C=C/CCCCCC/C=C/Br`, the outcome in the experiment on MOLT-4 was Active. Besides, the outcome (in the experiment filed under Sus scrofa; in experiment [1]) was inactive. Besides, at Protease, the IC50 worked out at 10 µM.
